Activity calls are given as the source filed them. No cut-off for these calls is given here.
Assays:
[1] = system: Human immunodeficiency virus 1; test: Antiviral activity against HIV1 infected in human TZM-bl cells assessed as inhibition of viral infection at 10 uM preincubated with cells for 3 hrs followed by viral infection measured after 24 hrs by Bright Glo luciferase reporter gene assay relative to control; format: functional; conditions: Human immunodeficiency virus 1, TZM-bl
Procedure, shortened: (§1)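 TZM-bl cells at 50-60% confluence, in D10 medium, were pre-treated in triplicate with 10 µM compound or DMSO vehicle, for 5 min or 3 h. Virus was then added at 60 TCID50/0.1mL (MOI=0.01). After 24 h the cells were lysed for luciferase, read over 5 s/well. Result is % reduction in relative light units versus the virus+DMSO control.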

[2] = Cytotoxicity against human PM1 cells assessed as inhibition of cell viability at 5 uM by trypan blue dye exclusion method relative to control; format: cell-based; conditions: for inhibition (INH): pm1, 5 µM; for cytotoxicity at 5 µM: PM1 cells, read-out: INH
Procedure, shortened: (§2)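 PM1 cells (1.5 × 10^5/0.1 mL) kept in R20 with compound or matched DMSO vehicle over the 5-day BaL propagation assay (10 min pre-treatment, 2 h infection, wash, re-treatment). Viability monitored by trypan blue dye exclusion.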

[3] = Cytotoxicity against human PM1 cells assessed as inhibition of cell viability at 10 uM by trypan blue dye exclusion method relative to control; format: cell-based; conditions: read-out: INH; procedure, shortened: as §2
[4] = Cytotoxicity against human TZM-bl cells assessed as inhibition of cell viability at 10 uM by CytoTox Glo assay relative to control; format: cell-based; conditions: for cytotoxicity at 10 µM: TZM-bl cells, read-out: INH; for inhibition (INH): tzm, 10 µM
Procedure, shortened: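 Replicate dishes of treated TZM-bl cells (50-60% confluent, compound at 10 µM in D10, triplicate) assayed with CytoTox Glo for dead and total cell numbers. Result is % difference in live-cell luminescence versus matched DMSO vehicle control.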

[5] = system: Human immunodeficiency virus 1; test: Antiviral activity against HIV1 BAL infected in human PM1 cells assessed as inhibition of viral propagation at 5 uM preincubated with cells for 10 mins followed by viral infection measured after 2 hrs by p24 ELISA relative to control; format: functional; conditions: for inhibition at 5 µM: Human immunodeficiency virus 1, BAL
Procedure, shortened: (§3)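 PM1 cells (1.5 × 10^5/0.1 mL) in R20 (RPMI 1640, 20% FBS, 10mM HEPES) given compound or matched DMSO 10 min, then infected with HIV-1 BaL at 150 TCID50/0.1 mL (MOI=0.001) for 2 h. Cells washed, resuspended in fresh R20 with compound or vehicle. Supernatants taken day 3; culture continued to day 5, supernatant assayed for HIV p24 by ELISA.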

[6] = system: Human immunodeficiency virus 1; test: Antiviral activity against HIV1 BAL infected in human PM1 cells assessed as inhibition of viral propagation at 10 uM preincubated with cells for 10 mins followed by viral infection measured after 2 hrs by p24 ELISA relative to control; format: functional; conditions: for inhibition at 10 µM: Human immunodeficiency virus 1, BAL; procedure, shortened: as §3
[7] = system: Human immunodeficiency virus 1; test: Antiviral activity against HIV1 infected in human TZM-bl cells assessed as inhibition of viral infection at 10 uM preincubated with cells for 5 mins followed by viral infection measured after 24 hrs by Bright Glo luciferase reporter gene assay relative to control; format: functional; conditions: for inhibition at 10 µM: Human immunodeficiency virus 1, TZM-bl; procedure, shortened: as §1
[8] = Cytotoxicity against human TZM-bl cells assessed as decrease in cell viability at IC50 by CytoTox Glo assay relative to control; format: cell-based
[9] = system: Human immunodeficiency virus 1; test: Antiviral activity against HIV1 BAL infected in human TZM-bl cells assessed as inhibition of viral infection; format: functional, organism-based; conditions: for IC50: Human immunodeficiency virus 1, BAL
Procedure, shortened: (§4)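 TZM-bl cells seeded at 6 × 10^4 cells/ml (6000 cells/well), left overnight, then at 50-60% confluence treated in triplicate with compound in D10 or DMSO vehicle. After 5 min, HIV-1 added at 60 TCID50/0.1mL (MOI=0.01). After 24 h at 37°C/5% CO2, cells lysed for Bright Glo luciferase. Inhibition is % reduction in RLU versus virus+DMSO control, with no-virus wells as baseline.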

[10] = system: CHO; test: Cytotoxicity against CHO cells assessed as decrease in cell proliferation after 48 hrs by MTS assay; format: cell-based, Cricetulus griseus
Procedure, shortened: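 CHO cells plated at 10,000 cells/mL, in triplicate, incubated overnight. Compound then added from DMSO stock, final DMSO <1%. After 48 h at 37°C in 5% CO2, MTS reagent was added for 4 h and absorbance read at 490 nm. IC50 taken from the plot of relative A490 versus concentration.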

[11] = Cytotoxicity against human PM1 cells assessed as cell viability at 10 uM by trypan blue dye exclusion method relative to control; format: cell-based; conditions: read-out: Activity; procedure, shortened: as §2
[12] = system: Human immunodeficiency virus 1; test: Antiviral activity against HIV1 93UG067 clinical isolate infected in human TZM-bl cells assessed as inhibition of viral infection; format: functional, organism-based; procedure, shortened: as §4
[13] = Cytotoxicity against human TZM-bl cells assessed as decrease in cell metabolic activity up to 10 uM by MTT reduction assay; format: ADME, cell-based
Procedure, shortened: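 Confluent TZM-bl cells exposed to compound up to 10 µM or matched vehicle; cell metabolic activity monitored by MTT reduction assay. Mean ± SEM, n=3.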

[14] = system: Human immunodeficiency virus 1; test: Antiviral activity against HIV1 92UG029 clinical isolate infected in human TZM-bl cells assessed as inhibition of viral infection; format: functional, organism-based; procedure, shortened: as §4
[15] = system: Human immunodeficiency virus 1; test: Antiviral activity against HIV1 93UG070 clinical isolate infected in human TZM-bl cells assessed as inhibition of viral infection; format: functional, organism-based; procedure, shortened: as §4

SMILES: CCOc1ccc(Cl)cc1/C=C/C(=O)c1c(O)cccc1OCc1ccccc1
- inhibition at 10 µM [1]: 79%
- inhibition (INH) [2]: Not Active
- cytotoxicity at 10 µM [3]: 12.3%
- cytotoxicity at 10 µM [4]: 8.7%
- inhibition at 5 µM [5]: 65.8%
- inhibition at 10 µM [6]: 95.8%
- inhibition at 10 µM [7]: 64.8%

SMILES: CCOc1ccc(Cl)cc1-c1oc2ccccc2c(=O)c1O
- inhibition at 10 µM [1]: 54.1%
- Activity [8]: 20%
- cytotoxicity at 10 µM [3]: 25.8%
- IC50 [9]: 12.6 µM
- cytotoxicity at 10 µM [4]: 21.9%
- inhibition [6]: inactive

SMILES: COc1ccccc1-c1cc(=O)c2c(O)cccc2o1
- Activity [8]: 42%
- IC50 [9]: 4.4 µM
- cytotoxicity at 10 µM [4]: 44.5%
- inhibition at 10 µM [7]: 83.8%

SMILES: COc1ccc(C)cc1-c1oc2ccccc2c(=O)c1O
- cytotoxicity at 10 µM [4]: 4.8%

SMILES: COc1ccc(Br)cc1/C=C1\Oc2cccc(OC)c2C1=O
- IC50 ([10]; Cricetulus griseus, CHO, 48 h, read-out: IC50): 17.3 µM
- cytotoxicity at 10 µM [4]: 0.2%
- inhibition at 10 µM [7]: 9.2%

SMILES: COc1ccc(Br)cc1/C=C/C(=O)c1ccc2ccccc2c1O
- Activity [8]: 90%
- IC50 [9]: 20 µM
- cytotoxicity at 10 µM [4]: 19.9%

SMILES: CCOc1ccc(Br)cc1-c1oc2ccccc2c(=O)c1O
- inhibition at 10 µM [1]: 54.9%
- Activity [8]: Non-toxic
- cytotoxicity at 5 µM [2]: 16.5%
- cytotoxicity at 10 µM [3]: 23.1%
- IC50 [9]: 10.4 µM
- inhibition (INH) [4]: Not Active
- inhibition [5]: inactive
- inhibition at 10 µM [6]: 1.3%
- inhibition at 10 µM [7]: 51.7%

SMILES: COc1ccc(Br)cc1/C=C/C(=O)c1c(O)cccc1OC
- cytotoxicity at 10 µM [4]: 90.4%

SMILES: COc1cc(OC)c(/C=C/C(=O)c2ccccc2O)cc1Br
- cytotoxicity at 10 µM [4]: 1.9%
- inhibition at 10 µM [7]: 28.6%

SMILES: COc1ccccc1/C=C/C(=O)c1ccccc1O
- cytotoxicity at 10 µM [4]: 16.5%
- inhibition [7]: inactive

SMILES: COc1ccc(Br)cc1-c1cc(=O)c2c(O)cccc2o1
- cytotoxicity at 10 µM [4]: 34.8%

SMILES: COc1ccccc1/C=C/C(=O)c1c(O)cccc1OCc1ccccc1
- IC50 ([10]; cho): ND(toxic)

SMILES: CCOc1ccc(Cl)cc1/C=C1\Oc2cccc(OCc3ccccc3)c2C1=O
- inhibition (INH) [4]: Not Active
- inhibition at 10 µM [7]: 15.7%

SMILES: COc1ccccc1-c1cc(=O)c2ccccc2o1
- cytotoxicity at 10 µM [4]: 39.5%

SMILES: COc1ccccc1-c1oc2ccccc2c(=O)c1O
- Activity [8]: Non-toxic
- IC50 [9]: 30.4 µM
- inhibition (INH) [4]: Not Active
- inhibition at 10 µM [7]: 21.3%

SMILES: CCOc1ccc(Br)cc1/C=C1\Oc2cccc(OCc3ccccc3)c2C1=O
- cytotoxicity at 10 µM [4]: 8.4%
- inhibition at 10 µM [7]: 12.6%

SMILES: COc1ccc(Br)cc1/C=C/C(=O)c1ccccc1O
- cytotoxicity at 10 µM [4]: 62.6%

SMILES: COc1cc(Br)cc(-c2oc3ccccc3c(=O)c2O)c1OC
- Activity [8]: Non-toxic
- IC50 [9]: 30.9 µM
- inhibition (INH) [4]: Not Active
- inhibition at 10 µM [7]: 25.9%

SMILES: CCOc1ccc(Br)cc1/C=C/C(=O)c1c(O)cccc1OCc1ccccc1
- inhibition at 10 µM [1]: 89.9%
- viability at 10 µM [11]: 96.8%
- inhibition (INH) [2]: Not Active
- inhibition (INH) [4]: Not Active
- inhibition at 5 µM [5]: 72.2%
- inhibition at 10 µM [6]: 92.3%
- inhibition at 10 µM [7]: 60.2%

SMILES: COc1ccc(C)cc1/C=C/C(=O)c1ccccc1O
- cytotoxicity at 10 µM [4]: 46.9%

SMILES: COc1ccc(Cl)cc1/C=C/C(=O)c1ccccc1O
- cytotoxicity at 10 µM [4]: 99.5%

SMILES: COc1ccc(Br)cc1-c1cc(=O)c2ccccc2o1
- cytotoxicity at 10 µM [4]: 23.6%

SMILES: CCCCCCCCOc1ccc(Br)cc1/C=C/C(=O)c1c(O)cccc1OCc1ccccc1
- inhibition at 10 µM [1]: 27.9%
- inhibition at 10 µM [7]: < 10%

SMILES: COc1cc(OC)c(-c2oc3ccccc3c(=O)c2O)cc1Br
- inhibition (INH) [4]: Not Active
- inhibition at 10 µM [7]: 43.6%

SMILES: COc1ccc(Br)cc1-c1cc(=O)c2c(OCc3ccccc3)cccc2o1
- Activity [8]: Non-toxic
- IC50 [9]: 42.3 µM
- cytotoxicity at 10 µM [4]: 6.5%
- inhibition at 10 µM [7]: 16.4%

SMILES: COc1ccc(I)cc1/C=C/C(=O)c1ccccc1O
- cytotoxicity at 10 µM [4]: 99.6%
- inhibition at 10 µM [7]: 99.7%

SMILES: COc1ccc(Br)cc1C1CC(=O)c2ccccc2O1 (centres undefined)
- inhibition (INH) [4]: Not Active

SMILES: COc1ccc(Br)cc1/C=C/C(=O)c1c(O)cccc1OCc1ccccc1
- inhibition at 10 µM [1]: 90.5%
- Activity [8]: Non-toxic
- cytotoxicity at 5 µM [2]: 0.6%
- cytotoxicity at 10 µM [3]: 61.7%
- inhibition [12]: Dose-dependent effect
- inhibition [9]: Dose-dependent effect
- IC50 [9]: 4.7 µM
- Activity [13]: Non-toxic
- inhibition [14]: Dose-dependent effect
- cytotoxicity at 10 µM [4]: 23.4%
- inhibition at 5 µM [5]: 80%
- inhibition at 10 µM [6]: 99.9%
- inhibition at 10 µM [7]: 86.5%
- inhibition [15]: Dose-dependent effect

SMILES: COc1ccc(Cl)cc1-c1oc2ccccc2c(=O)c1O
- cytotoxicity at 10 µM [4]: 23.5%

SMILES: COc1ccc(Br)cc1-c1oc2ccccc2c(=O)c1O
- Activity [8]: Non-toxic
- IC50 [9]: 43.7 µM
- inhibition (INH) [4]: Not Active
- inhibition at 10 µM [7]: 22.4%

SMILES: COc1cc(Br)cc(/C=C/C(=O)c2ccccc2O)c1OC
- cytotoxicity at 10 µM [4]: 72.3%

SMILES: CCOc1ccc(Br)cc1/C=C/C(=O)c1ccccc1O
- cytotoxicity at 10 µM [4]: 51.9%

SMILES: COc1ccc(I)cc1-c1oc2ccccc2c(=O)c1O
- cytotoxicity at 10 µM [4]: 15.3%

SMILES: CCOc1ccc(Cl)cc1/C=C/C(=O)c1ccccc1O
- cytotoxicity at 10 µM [4]: 86.4%
- inhibition at 10 µM [7]: 86.1%

Reference: ChEMBL document CHEMBL3797057, “Synthesis and bioevaluation of substituted chalcones, coumaranones and other flavonoids as anti-HIV agents” (Bioorg Med Chem, 2016)
